# V1R ag counter: counter-screen for oxytocin receptor agonists: human V1a receptor agonists; P37288; CHO-V1R cells, Fluo-8 calcium fluorescence, agonist mode; 0% DMSO, 100% 3 nM vasopressin; activation, % at 3 µM; 0.25% of 320,000 active;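 active = activation above the mean activation of all tested compounds plus 3 SD, per screening run, cut at about 20% in these data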;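 also: signal is peak over basal fluorescence ratio across a 100 second FLIPR read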
# Target sequence (P37288 whole entry, looked up): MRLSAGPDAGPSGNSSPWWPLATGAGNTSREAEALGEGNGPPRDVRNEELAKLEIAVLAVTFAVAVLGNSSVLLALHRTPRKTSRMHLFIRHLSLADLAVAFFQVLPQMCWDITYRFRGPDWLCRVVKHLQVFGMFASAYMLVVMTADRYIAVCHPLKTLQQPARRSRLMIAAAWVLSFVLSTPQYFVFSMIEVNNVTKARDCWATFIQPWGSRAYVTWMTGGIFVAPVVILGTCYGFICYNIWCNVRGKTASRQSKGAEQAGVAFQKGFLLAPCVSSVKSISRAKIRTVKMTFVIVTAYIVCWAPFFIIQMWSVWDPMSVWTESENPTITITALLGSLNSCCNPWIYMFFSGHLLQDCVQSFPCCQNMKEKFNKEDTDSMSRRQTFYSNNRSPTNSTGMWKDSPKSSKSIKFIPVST
# TAAR1 ag: agonists of human TAAR1 | activation, % at 3 µM | CHO RD-HGA16 TAAR1, Fluo-8 calcium fluorescence; vehicle wells 0%, saturating PEA agonist 100% | 0.99% of 360,000 active | AID 624467;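 active = activation above the mean activation of all test compounds in the run plus 3 SD, cut at about 38% in these data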
#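 Test system: RD-HGA16 (CHO) cells co-expressing Gα16 and hTAAR1; dosing: one-point dosing at 3 µM (nominal); timing: 17-24 h seeding, 75 min 37 °C dye, 30 min RT; signal: kinetic Fluo-8 calcium fluorescence; read-out basis: % activation relative to PEA EC100 response; controls: DMSO and PEA EC100; replicates: n 1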
# OXTR potentiate: potentiators of human oxytocin receptor; P30559; CHO-OTR cells, Fluo-8 calcium fluorescence, potentiator mode; 0% = oxytocin EC15, 100% = EC100; activation, % at 3 µM; 0.061% of 320,000 active;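 active = activation above that plate's cutoff, the mean activation of tested compounds plus 3 SD, cut at about 6.6% in these data, passing the limit was not always enough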
#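 Material: human OTR in CHO cells. Compound: 3.0 µM, one dose. Timing: compound 6 min at room temperature before oxytocin, 100 s read. Evaluation: % activation of max/min ratio relative to oxytocin controls. Replication: single well per compound, singlicate. Signal: Fluo-8 calcium dye fluorescence.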
# TAAR1 antagonist: antagonists of human TAAR1; Q96RJ0; CHO RD-HGA16 TAAR1, Fluo-8 calcium fluorescence, antagonist; inhibition, % at 3 µM; 1.5% of 360,000 active; AID 624466;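 active = inhibition above a per-plate cutoff, the mean inhibition of test compounds on that plate plus 3 SD, cut at about 49% in these data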
#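 Test system – hTAAR1-expressing CHO RD-HGA16 cells, Gα16-coupled · Also added – β-PEA at EC80 concentration, post-compound challenge · Compound – 3 µM, single point · Incubation – dye loading 75 min at 37 °C, then 30 min room temperature · Measured by – Fluo-8 intracellular calcium dye fluorescence, real-time kinetic reads · Benchmarks – vehicle and agonist controls · Replicates – singlicate, one well per test compound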
# OXTR agonist: human OXTR agonism; P30559; CHO-OTR cells, Fluo-8 calcium fluorescence; normalized: DMSO 0%, oxytocin 100%; activation, % at 3 µM; 0.32% of 320,000 active; AID 2435;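 active = activation above the mean of all tested compounds plus 3 SD, cutoff set per screening run, cut at about 20% in these data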;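 also: peak over basal fluorescence ratio from a 100 s FLIPR kinetic read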
# Numbers stand for hits; i = inactive; nt = no result given; + = active, no number. A selection: hits, their analogues and other compounds. The true share with any hit is near 2.3%.
SMILES,V1R ag counter,TAAR1 ag,OXTR potentiate,TAAR1 antagonist,OXTR agonist
Cc1cccc(C2(c3cccc(C)c3)CC2C(=O)Nc2ccc([N+](=O)[O-])cc2O)c1 (centres undefined),i,i,i,58,i
CC1COCC(C)N1C1=C(Cl)C(=O)c2ccccc2C1=O (centres undefined),nt,41.0,nt,i,nt
COc1ccccc1CN1CCNC(=O)C1CC(=O)NC1Cc2ccccc2C1 (centres undefined),i,41,i,i,i
COc1ccc(CCNC(=O)c2cccc(C(=O)NCCc3ccc(OC)cc3)n2)cc1,i,i,i,54,i
Fc1cccc(Cl)c1C1SCc2nc3ccccc3n21 (centres undefined),nt,i,nt,i,nt
Cc1ccc(-c2cc(C(=O)N3CCN(c4ccccc4O)CC3)c3ccccc3n2)o1,i,i,i,62,i
COc1cc(C2CC(c3cccnc3)=NN2c2ccc(F)cc2)cc(OC)c1OC (centres undefined),i,i,i,i,i
Cc1cc(C)cc(NC(=O)Nc2cccnc2)c1,nt,i,nt,i,nt
COC(=O)c1ccc2c(=O)n(CC3CCCO3)c(SCC(=O)Nc3ccccc3OC)nc2c1 (centres undefined),i,i,i,51.5,i
CCCNC(=O)Cn1c(=O)/c(=C\c2ccc(-c3ccc([N+](=O)[O-])cc3)o2)s/c1=C\C(=O)C(C)(C)C,37,nt,i,nt,63
CCN=C(NCC)SC1CC(=O)N(c2cccc(OC)c2)C1=O (centres undefined),i,i,i,55,i
c1ccc(CCNc2ncnc3scc(C4COc5ccccc5O4)c23)cc1 (centres undefined),i,i,i,71,i
COc1ccc(-c2csc(C(O)c3ccc(F)cc3)n2)cc1 (centres undefined),nt,62,nt,78,nt
COC(=O)c1cc2c(c3c4ccccc4n(S(=O)(=O)c4cccc(C)c4)c13)C(=O)N(Cc1ccccc1OC)C2,nt,i,nt,i,nt
COc1ccc(C(=O)NCC(=O)OCC(=O)c2c[nH]c3ccccc23)cc1,nt,i,nt,i,nt
CC(=O)Nc1ccc(CNc2nc(NCc3cccs3)nc3ccsc23)cc1,nt,i,nt,48.7,nt
Cc1ccccc1Nc1nc(-c2cccnc2)nc2ccccc12,i,i,i,i,i
Cc1ccccc1CNC(=O)/C=C\C(=O)O,i,i,i,i,i
COc1cc(C(=O)Nc2ccc(-c3nnc(-c4ccco4)o3)cc2)cc(OC)c1OC,i,i,i,52,i
Oc1ccc(/C=N/Nc2ccnc3cc(Cl)ccc23)c(O)c1O,i,i,i,i,i
COc1ccc(-c2cc(C(=O)N3CCN(S(=O)(=O)c4ccccc4)CC3)[nH]n2)cc1,i,i,i,i,i
COc1ccc(C2=NOC(Cn3nc(C(=O)NCc4ccc(C)cc4)cc3-c3ccccc3)C2)cc1 (centres undefined),i,i,i,58,i
COc1ccc(-c2cc3nc(-c4ccccc4)cc(N4CCC(O)CC4)n3n2)cc1,i,i,i,49.2,i
Cn1c(CC(=O)Nc2ccc(Cl)c(Cl)c2)nnc1SCC(=O)NCc1ccccc1,i,38,i,i,i
COc1ccc(-c2cc3nc(-c4ccccc4)cc(N4CCCC(O)C4)n3n2)cc1 (centres undefined),i,i,i,i,i
SMILES,V1R ag counter,TAAR1 ag,OXTR potentiate,TAAR1 antagonist,OXTR agonist
OCCCc1nc2n(n1)C(c1cccs1)C=C(c1ccc(Br)cc1)N2 (centres undefined),109,nt,i,nt,160
Cc1cc(/C=N/NC(N)=S)c(C)n1-c1cccc(Cl)c1,i,i,i,i,i
CC1(c2ccccc2Br)NC(=O)N(CC(=O)Nc2ccc(S(N)(=O)=O)cc2)C1=O (centres undefined),i,i,i,i,i
COc1cccc(NC(=O)CN(C)C(=O)c2cn(-c3ccccc3)nc2-c2cccnc2)c1,i,i,i,i,i
Cn1c(C(=O)Nc2ccc3c(c2)OCO3)cc2c(=O)n(C)c3ccccc3c21,i,i,i,i,i
CC(=O)c1sc(NC(=O)Cc2c(F)cccc2Cl)nc1C,i,i,i,i,i
CC(NC(=O)CSc1nnc(CC(=O)Nc2ccc(Cl)c(Cl)c2)n1C)c1ccccc1 (centres undefined),i,42,i,i,i
O=C1COc2ccc(C(=O)COc3ccc([N+](=O)[O-])cc3)cc2N1,i,i,i,i,i
Cn1cnnc1SCC(=O)Nc1ccc2nc(SCc3ccccc3Cl)sc2c1,i,i,i,i,i
